{"source": "ChEMBL document CHEMBL1122744", "about": "“2-Chloroethyl (methylsulfonyl)methanesulfonate and related (methylsulfonyl)methanesulfonates. Antineoplastic activity in vivo” (J Med Chem, 1984)", "key": {"[1]": {"test_system": "Mus musculus", "experiment": "Mortality by day 5 expressed as number of mice died to the total treated at dose 15 mg/kg in exp4; 0/6", "type": "ADME, organism-based", "set-up": "dose 15 mg/kg", "conditions": "in vivo"}, "[2]": {"experiment": "Ratio of median survival times for non-survivors at dose 100 mg/kg in exp1", "type": "functional", "set-up": "unit: %", "in_short": "(§1)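 Mice were inoculated ip with 10^6 P388 leukemia cells on day 0. Groups of six (occasionally five) were dosed ip qd on days 1–5 with fresh suspensions; 30 mice served as untreated controls. Deaths were recorded daily up to day 60. T/C% compares the median survival of treated non-survivors (<60 days) with the control median. Medians used grouped data when there were no 30-day survivors, otherwise ungrouped data. t = toxic.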"}, "[3]": {"test_system": "Mus musculus", "experiment": "Change in weight by day 5, obtained by subtracting treated groups of animals minus control groups of animals at dose 50 mg/kg in exp5", "type": "functional", "in_short": "(§2)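 Mice were inoculated ip with 10^6 P388 leukemia cells on day 0 and weighed 19–22 g that day. Compound was given ip once daily on days 1–5, within about 5 min of preparing the solution or suspension, to groups of six (occasionally five). Thirty inoculated untreated mice served as controls. The value is the average weight change of treated mice minus that of controls on day 5.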"}, "[4]": {"experiment": "Ratio of median survival times for non-survivors at dose 200 mg/kg in exp1; t= toxic", "type": "ADME, organism-based", "set-up": "dose 200 mg/kg", "conditions": "in vivo", "in_short": "as §1"}, "[5]": {"experiment": "Ratio of number of 60-day survivors to the total treated mice at dose 50 mg/kg in exp8; 2/6", "type": "functional"}, "[6]": {"test_system": "Mus musculus", "experiment": "Mortality by day 5 expressed as number of mice died to the total treated at dose 50 mg/kg in exp2; 0/5", "type": "ADME, organism-based", "set-up": "dose 50 mg/kg", "conditions": "in vivo"}, "[7]": {"test_system": "Mus musculus", "experiment": "Median survival time of the treated control groups, in which there are no 30-day survivors at dose 33 mg/kg in exp6", "type": "functional"}, "[8]": {"test_system": "Mus musculus", "experiment": "Median survival time of the treated control groups, in which there are no 30-day survivors at dose 50 mg/kg in exp1", "type": "functional"}, "[9]": {"experiment": "Ratio of median survival times for non-survivors at dose 150 mg/kg in exp2; t= toxic", "type": "ADME, organism-based", "set-up": "dose 150 mg/kg", "conditions": "in vivo", "in_short": "as §1"}, "[10]": {"test_system": "Mus musculus", "experiment": "Median survival time of the untreated control groups, in which there are no 30-day survivors at dose 200 mg/kg in exp8", "type": "functional"}, "[11]": {"test_system": "Mus musculus", "experiment": "Median survival time of the treated control groups, in which there are no 30-day survivors at dose 33 mg/kg in exp7", "type": "functional"}, "[12]": {"test_system": "Mus musculus", "experiment": "Mortality by day 5 expressed as number of mice died to the total treated at dose 22 mg/kg in exp6; 0/6", "type": "ADME, organism-based", "set-up": "dose 22 mg/kg", "conditions": "in vivo"}, "[13]": {"test_system": "Mus musculus", "experiment": "Median survival time of the treated control groups, in which there are no 30-day survivors at dose 100 mg/kg in exp8", "type": "functional"}, "[14]": {"test_system": "Mus musculus", "experiment": "Median survival time of the untreated control groups, in which there are no 30-day survivors at dose 15 mg/kg in exp3", "type": "functional"}, "[15]": {"test_system": "Mus musculus", "experiment": "Median survival time of the treated control groups, in which there are no 30-day survivors at dose 50 mg/kg in exp8", "type": "functional"}, "[16]": {"test_system": "Mus musculus", "experiment": "Median survival time of the untreated control groups, in which there are no 30-day survivors at dose 33 mg/kg in exp6", "type": "functional"}, "[17]": {"experiment": "Ratio of number of 60-day survivors to the total treated mice at dose 50 mg/kg in exp5; 1/6", "type": "functional"}, "[18]": {"experiment": "Ratio of median survival times for non-survivors at dose 22 mg/kg in exp3", "type": "functional", "in_short": "as §1"}, "[19]": {"test_system": "Mus musculus", "experiment": "Mortality by day 5 expressed as number of mice died to the total treated at dose 100 mg/kg in exp2; 1/5", "type": "ADME, organism-based", "set-up": "dose 100 mg/kg", "conditions": "in vivo"}, "[20]": {"test_system": "Mus musculus", "experiment": "Mortality by day 5 expressed as number of mice died to the total treated at dose 50 mg/kg in exp5; 0/6", "type": "ADME, organism-based", "set-up": "dose 50 mg/kg", "conditions": "in vivo"}, "[21]": {"experiment": "Ratio of median survival times for non-survivors at dose 50 mg/kg in exp2", "type": "functional", "in_short": "as §1"}, "[22]": {"test_system": "Mus musculus", "experiment": "Change in weight by day 5, obtained by subtracting treated groups of animals minus control groups of animals at dose 200 mg/kg in exp1.", "type": "functional", "in_short": "as §2"}, "[23]": {"test_system": "Mus musculus", "experiment": "Change in weight by day 5, obtained by subtracting treated groups of animals minus control groups of animals at dose 33 mg/kg in exp5", "type": "functional", "in_short": "as §2"}, "[24]": {"test_system": "Mus musculus", "experiment": "Median survival time of the untreated control groups, in which there are no 30-day survivors at dose 50 mg/kg in exp7", "type": "functional"}, "[25]": {"test_system": "Mus musculus", "experiment": "Change in weight by day 5, obtained by subtracting treated groups of animals minus control groups of animals at dose 50 mg/kg in exp4.", "type": "functional", "in_short": "as §2"}, "[26]": {"test_system": "Mus musculus", "experiment": "Change in weight by day 5, obtained by subtracting treated groups of animals minus control groups of animals at dose 50 mg/kg in exp6", "type": "functional", "in_short": "as §2"}, "[27]": {"test_system": "Mus musculus", "experiment": "Change in weight by day 5, obtained by subtracting treated groups of animals minus control groups of animals at dose 22 mg/kg in exp5", "type": "functional", "in_short": "as §2"}, "[28]": {"experiment": "Ratio of number of 30-day survivors to the total treated mice at dose 50 mg/kg in exp8; 4/6", "type": "functional"}, "[29]": {"test_system": "Mus musculus", "experiment": "Median survival time of the treated control groups, in which there are no 30-day survivors at dose 50 mg/kg in exp2", "type": "functional"}, "[30]": {"experiment": "Number of 30-day survivors at dose 50 mg/kg in exp7*-one death on 6th day, one death on 27th day & four 30 day survivors; 4/6"}, "[31]": {"test_system": "Mus musculus", "experiment": "Median survival time of the untreated control groups, in which there are no 30-day survivors at dose 200 mg/kg in exp1", "type": "functional"}, "[32]": {"experiment": "Ratio of median survival times for non-survivors at dose 15 mg/kg in exp3", "type": "functional", "in_short": "as §1"}, "[33]": {"test_system": "Mus musculus", "experiment": "Mortality by day 5 expressed as number of mice died to the total treated at dose 22 mg/kg in exp7; 0/6", "type": "ADME, organism-based", "set-up": "dose 22 mg/kg", "conditions": "in vivo"}, "[34]": {"test_system": "Mus musculus", "experiment": "Change in weight by day 5, obtained by subtracting treated groups of animals minus control groups of animals at dose 50 mg/kg in exp2.", "type": "functional", "in_short": "as §2"}, "[35]": {"experiment": "Ratio of median survival times for non-survivors at dose 100 mg/kg in exp2", "type": "functional", "in_short": "as §1"}, "[36]": {"test_system": "Mus musculus", "experiment": "Median survival time of the untreated control groups, in which there are no 30-day survivors at dose 33 mg/kg in exp2", "type": "functional"}, "[37]": {"test_system": "Mus musculus", "experiment": "Mortality by day 5 expressed as number of mice died to the total treated at dose 22 mg/kg in exp3; 0/5", "type": "ADME, organism-based", "set-up": "dose 22 mg/kg", "conditions": "in vivo"}, "[38]": {"experiment": "Ratio of number of 30-day survivors to the total treated mice at dose 50 mg/kg in exp1; 4/6", "type": "functional"}, "[39]": {"test_system": "Mus musculus", "experiment": "Median survival time of the untreated control groups, in which there are no 30-day survivors at dose 50 mg/kg in exp8", "type": "functional"}, "[40]": {"test_system": "Mus musculus", "experiment": "Change in weight by day 5, obtained by subtracting treated groups of animals minus control groups of animals at dose 22 mg/kg in exp7", "type": "functional", "in_short": "as §2"}, "[41]": {"test_system": "Mus musculus", "experiment": "Mortality by day 5 expressed as number of mice died to the total treated at dose 50 mg/kg in exp6; 0/6", "type": "ADME, organism-based", "set-up": "dose 50 mg/kg", "conditions": "in vivo"}, "[42]": {"experiment": "Ratio of number of 60-day survivors to the total treated mice at dose 50 mg/kg in exp6; […]", "type": "functional"}, "[43]": {"experiment": "Ratio of median survival times for non-survivors at dose 33 mg/kg in exp5", "type": "functional"}, "[44]": {"test_system": "Mus musculus", "experiment": "Change in weight by day 5, obtained by subtracting treated groups of animals minus control groups of animals at dose 33 mg/kg in exp4.", "type": "functional", "in_short": "as §2"}}, "data": [{"smiles": "CS(=O)(=O)CS(=O)(=O)OCCCl", "values": [{"measurement": "Mortality", "setting": "[1]", "value": 0}, {"measurement": "Ratio", "setting": "[2]", "value": 151}, {"measurement": "Change in weight", "setting": "[3]", "value": -2.2}, {"measurement": "Ratio", "setting": "[4]", "value": "Toxic"}, {"measurement": "Ratio", "setting": "[5]", "value": 2}, {"measurement": "Mortality", "setting": "[6]", "value": 0}, {"measurement": "Median survival time", "setting": "[7]", "value": 23.3}, {"measurement": "Median survival time", "setting": "[8]", "value": 31.5}, {"measurement": "Ratio", "setting": "[9]", "value": "Toxic"}, {"measurement": "Median survival time", "setting": "[10]", "value": 11}, {"measurement": "Median survival time", "setting": "[11]", "value": 22.3}, {"measurement": "Mortality", "setting": "[12]", "value": 0}, {"measurement": "Median survival time", "setting": "[13]", "value": 6}, {"measurement": "Median survival time", "setting": "[14]", "value": 11.1}, {"measurement": "Median survival time", "setting": "[15]", "value": 30}, {"measurement": "Median survival time", "setting": "[16]", "value": 13}, {"measurement": "Ratio", "setting": "[17]", "value": 1}, {"measurement": "Ratio", "setting": "[18]", "value": 166}, {"measurement": "Mortality", "setting": "[19]", "value": 1}, {"measurement": "Mortality", "setting": "[20]", "value": 0}, {"measurement": "Ratio", "setting": "[21]", "value": 241}, {"measurement": "T-C", "setting": "[22]", "value": -5, "unit": "g"}, {"measurement": "Change in weight", "setting": "[23]", "value": -1.5}, {"measurement": "Median survival time", "setting": "[24]", "value": 13}, {"measurement": "Change in weight", "setting": "[25]", "value": -3}, {"measurement": "Change in weight", "setting": "[26]", "value": -3.1}, {"measurement": "Change in weight", "setting": "[27]", "value": -1.3}, {"measurement": "Ratio", "setting": "[28]", "value": 4}, {"measurement": "Median survival time", "setting": "[29]", "value": 27}, {"measurement": "30-day survivors", "setting": "[30]", "value": 4}, {"measurement": "Median survival time", "setting": "[31]", "value": 11.2, "unit": "days"}, {"measurement": "Ratio", "setting": "[32]", "value": 144}, {"measurement": "Mortality", "setting": "[33]", "value": 0}, {"measurement": "Change in weight", "setting": "[34]", "value": -3.4}, {"measurement": "Ratio", "setting": "[35]", "value": 200}, {"measurement": "Median survival time", "setting": "[36]", "value": 11.2}, {"measurement": "Mortality", "setting": "[37]", "value": 0}, {"measurement": "Ratio", "setting": "[38]", "value": 4}, {"measurement": "Median survival time", "setting": "[39]", "value": 11}, {"measurement": "Change in weight", "setting": "[40]", "value": -2.2}, {"measurement": "Mortality", "setting": "[41]", "value": 0}, {"measurement": "Ratio", "setting": "[42]", "value": 2}, {"measurement": "Ratio", "setting": "[43]", "value": 214}, {"measurement": "Change in weight", "setting": "[44]", "value": -2.6}]}]}
